According to ChEMBL document CHEMBL4390662, “Design, synthesis and biological evaluation of novel α-acyloxy carboxamides via Passerini reaction as caspase 3/7 activators” (Eur J Med Chem, 2019):
The source made the active and inactive calls. No cut-off for these calls is given here.

How the values were obtained:
MCF7 [1] = assay: Induction of apoptosis in human MCF7 cells assessed as viable cells level at IC50 incubated for 72 hrs by annexin V/propidium iodide staining based flow cytometry (reference value: 99.5%); format: functional
NFS-60 [2] = assay: Induction of caspase-independent apoptosis in mouse NFS60 cells assessed as AIF1 release level using tetramethylbenzidine as substrate incubated for 1 hr by ELISA (reference value: 2.37 +/- 0.035 ng/ml); format: functional
Method in brief: (§1)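 Extracts of untreated and treated cells added to anti-AIF1-coated wells. Incubated 1 h with HRP-conjugated antibody, washed, then TMB substrate added. Reaction stopped after 10 min and read at 450 nm. AIF1 reported in ng/mL, mean ± SEM.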

WI-38 = assay: Cytotoxicity against human WI38 cells assessed as cell growth inhibition incubated for 72 hrs by MTT assay; format: cell-based; settings: for IC50: Homo sapiens, WI-38, 72 h; for EC100: human, wi-38, 72 h
Method in brief: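 Wi-38 fibroblasts grown in DMEM with 10% FBS and seeded at 5×10^3 per well. Attachment 24 h, then serial concentrations for 72 h at 37°C, 5% CO2. MTT stock (5 mg/mL) added for 3 h at 37°C, DMSO solubilization, absorbance at 570 nm. IC50 estimated.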

HepG2 [3] = assay: Induction of apoptosis in human HepG2 cells assessed as late apoptotic cells level at IC50 incubated for 72 hrs by annexin V/propidium iodide staining based flow cytometry (reference value: 0.1%); format: functional
MCF7 [4] = assay: Induction of apoptosis in human MCF7 cells assessed as induction of cell shape loss by phase contrast inverted fluorescence microscopy; format: functional, cell-based
MCF7 [5] = assay: Induction of apoptosis in human MCF7 cells assessed as late apoptotic cells level at IC50 incubated for 72 hrs by annexin V/propidium iodide staining based flow cytometry (reference value: 0.01%); format: functional
NFS-60 [6] = assay: Induction of apoptosis in mouse NFS60 cells assessed as early apoptotic cells level at IC50 incubated for 72 hrs by annexin V/propidium iodide staining based flow cytometry (reference value: 0.46%); format: functional
HepG2 [7] = assay: Induction of apoptosis in human HepG2 cells assessed as induction of cell shape loss by phase contrast inverted fluorescence microscopy; format: functional, cell-based
MCF7 [8] = assay: Potency index, ratio of doxorubicin IC50 to test compound IC50 against human MCF7 cells; format: functional
HepG2 [9] = assay: Induction of apoptosis in human HepG2 cells assessed as early apoptotic cells at IC50 incubated for 72 hrs by annexin V/propidium iodide staining based flow cytometry (reference value: 0.78 +/- 0.09%); format: functional
MCF7 [10] = assay: Induction of apoptosis in human MCF7 cells assessed as early apoptotic cells at IC50 incubated for 72 hrs by annexin V/propidium iodide staining based flow cytometry (reference value: 0.47 +/- 0.01%); format: functional
NFS-60 [11] = assay: Induction of apoptosis in mouse NFS60 cells assessed as induction of cell shrinkage by phase contrast inverted fluorescence microscopy; format: functional, cell-based
MCF7 [12] = assay: Induction of apoptosis in human MCF7 cells assessed as caspase 3/7 activity using DEVD aminoluciferin as substrate at IC50 after 24 hrs […] relative to control; format: functional
Method in brief: (§2)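 Caspase 3/7 activation measured with Caspase-Glo 3/7 kit using a luminogenic caspase-cleavable substrate. […] Reported as percent activation, mean ± SEM.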

HepG2 [13] = assay: Induction of apoptosis in human HepG2 cells assessed as induction of cell shrinkage by phase contrast inverted fluorescence microscopy; format: functional, cell-based
NFS-60 [14] = assay: Cytotoxicity against mouse NFS60 cells assessed as cell growth inhibition incubated for 72 hrs by MTT assay; format: functional, cell-based; settings: NFS-60, 72 h
Method in brief: (§3)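 Cells grown in RPMI-1640 with 10% FBS and seeded at 5×10^3 per well. After 24 h, serial concentrations given for 72 h at 37°C, 5% CO2. Then 5 mg/mL MTT stock added for 3 h, formazan dissolved in DMSO, A570 read. IC50 calculated from the curves.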

MCF7 [15] = assay: Cytotoxicity against human MCF7 cells assessed as cell growth inhibition incubated for 72 hrs by MTT assay; format: functional, cell-based; settings: MCF7, 72 h; method in brief: as §3
HepG2 [16] = assay: Cytotoxicity against human HepG2 cells assessed as cell growth inhibition incubated for 72 hrs by MTT assay; format: functional, cell-based; settings: HepG2, 72 h; method in brief: as §3
NFS-60 [17] = assay: Induction of apoptosis in mouse NFS60 cells assessed as induction of cell shape loss by phase contrast inverted fluorescence microscopy; format: functional, cell-based
NFS-60 [18] = assay: Induction of apoptosis in mouse NFS60 cells assessed as caspase 3/7 activity using DEVD aminoluciferin as substrate at IC50 after 24 hrs […] relative to control; format: functional; method in brief: as §2
HepG2 [19] = assay: Induction of caspase-independent apoptosis in human HepG2 cells assessed as AIF1 release level using tetramethylbenzidine as substrate incubated for 1 hr by ELISA (reference value: 1.18 +/- 0.06 ng/ml); format: functional; method in brief: as §1
NFS-60 [20] = assay: Induction of apoptosis in mouse NFS60 cells assessed as viable cells level at IC50 incubated for 72 hrs by annexin V/propidium iodide staining based flow cytometry (reference value: 99.52%); format: functional
NFS-60 [21] = assay: Induction of apoptosis in mouse NFS60 cells assessed as early apoptotic cells at IC50 incubated for 72 hrs by annexin V/propidium iodide staining based flow cytometry (reference value: 0.02 +/- 0.01%); format: functional
NFS-60 [22] = assay: Induction of apoptosis in mouse NFS60 cells assessed as necrotic cells level at IC50 incubated for 72 hrs by annexin V/propidium iodide staining based flow cytometry (reference value: 0.01%); format: functional
HepG2 [23] = assay: Induction of apoptosis in human HepG2 cells assessed as early apoptotic cells level at IC50 incubated for 72 hrs by annexin V/propidium iodide staining based flow cytometry (reference value: 0.05%); format: functional
[24] = Selectivity index, ratio of IC50 for human WI38 cells to IC50 for human MCF7 cells; format: toxicity; settings: WI38 cells versus MCF7 cells, read-out: Ratio IC50
Method in brief: (§4)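 SI calculated as IC50 on normal Wi-38 fibroblasts divided by IC50 on the cancer cell line. Both came from 72 h MTT assays.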

[25] = Selectivity index, ratio of IC50 for human WI38 cells to IC50 for mouse NFS60 cells; method in brief: as §4
HepG2 [26] = assay: Induction of apoptosis in human HepG2 cells assessed as total apoptotic cells at IC50 incubated for 72 hrs by annexin V/propidium iodide staining based flow cytometry (reference value: 0.169 +/- 0.02%); format: functional
[27] = Selectivity index, ratio of IC50 for human WI38 cells to IC50 for human HepG2 cells; format: toxicity; settings: WI38 cells versus HepG2 cells, read-out: Ratio IC50; method in brief: as §4
NFS-60 [28] = assay: Induction of apoptosis in mouse NFS60 cells assessed as late apoptotic cells at IC50 incubated for 72 hrs by annexin V/propidium iodide staining based flow cytometry (reference value: 0.015 +/- 0.01%)
MCF7 [29] = assay: Induction of caspase-independent apoptosis in human MCF7 cells assessed as AIF1 release level using tetramethylbenzidine as substrate incubated for 1 hr by ELISA (reference value: 2.28 +/- 0.06 ng/ml); format: functional; method in brief: as §1
HepG2 [30] = assay: Induction of apoptosis in human HepG2 cells assessed as necrotic cells level at IC50 incubated for 72 hrs by annexin V/propidium iodide staining based flow cytometry (reference value: 0.87%); format: functional

Row | SMILES | Activity (MCF7 [1]) | Activity (NFS-60 [2]) | IC50 (WI-38) | EC100 (WI-38) | Activity (HepG2 [3]) | Activity (MCF7 [4]) | Activity (MCF7 [5]) | Activity (NFS-60 [6]) | Activity (HepG2 [7]) | Ratio IC50 (MCF7 [8]) | Activity (HepG2 [9]) | Activity (MCF7 [10]) | Activity (NFS-60 [11]) | Activity (MCF7 [12]) | Activity (HepG2 [13]) | IC50 (NFS-60 [14]) | IC50 (MCF7 [15]) | IC50 (HepG2 [16]) | Activity (NFS-60 [17]) | Activity (NFS-60 [18]) | further results
1 | O=C(OC1(C(=O)Nc2ccc([N+](=O)[O-])cc2)CCCCC1)c1ccc([N+](=O)[O-])cc1 | 54.7% | 2.44 ng/mL | 761 nM | 0.149 µM | 20.78% | Active | 18.31% | 2.41% | Active | 2 - 4 | 18.43% | 24.065% | Active | 50.94% | Active | 7.7 nM | 8.7 nM | 14.1 nM | Active | 49.59% | Activity (HepG2 [19]): 1.28 ng/mL; Activity (NFS-60 [20]): 55.46%; Activity (NFS-60 [21]): 22.83%; Activity (NFS-60 [22]): 24.58%; Activity (HepG2 [23]): 1.95%; selectivity ratio [24]: 87.5; Ratio IC50 [25]: 98.831; Activity (HepG2 [26]): 41.815%; selectivity ratio [27]: 54; Activity (NFS-60 [28]): 18.965%; Activity (MCF7 [29]): 2.34 ng/mL; Activity (HepG2 [30]): 19.9%
2 | O=C(Cc1ccccc1)OC1(C(=O)Nc2ccc([N+](=O)[O-])cc2)CCCCC1 | 59.23% | 2.41 ng/mL | 43.9 nM | 0.032 µM | 26.59% | Active | 20.57% | 5.65% | Active | 2 - 4 | 6.0649% | 11.885% | Active | 43.04% | Active | 8.1 nM | 7.7 nM | 14.2 nM | Active | 45.41% | Activity (HepG2 [19]): 1.23 ng/mL; Activity (NFS-60 [20]): 61.34%; Activity (NFS-60 [21]): 13.64%; Activity (NFS-60 [22]): 14.8%; Activity (HepG2 [23]): 2.74%; selectivity ratio [24]: 5.7; Ratio IC50 [25]: 5.419; Activity (HepG2 [26]): 33.485%; selectivity ratio [27]: 3.09; Activity (NFS-60 [28]): 20.09%; Activity (MCF7 [29]): 2.33 ng/mL; Activity (HepG2 [30]): 7.13%
3 | O=C(OC1(C(=O)Nc2ccc([N+](=O)[O-])cc2)CCCCC1)C(O)c1ccccc1 (stereo unspecified) | 43.92% | 2.47 ng/mL | 84.4 nM | 0.0507 µM | 41.88% | Active | 28.9% | 2.12% | Active | 2 - 4 | 6.055% | 22.345% | Active | 55.04% | Active | 7.8 nM | 5.01 nM | 7.7 nM | Active | 52.835% | Activity (HepG2 [19]): 1.305 ng/mL; Activity (NFS-60 [20]): 53.25%; Activity (NFS-60 [21]): 21.04%; Activity (NFS-60 [22]): 21.74%; Activity (HepG2 [23]): 3.14%; selectivity ratio [24]: 16.8; Ratio IC50 [25]: 10.82; Activity (HepG2 [26]): 48.905%; selectivity ratio [27]: 11; Activity (NFS-60 [28]): 23.645%; Activity (MCF7 [29]): 2.36 ng/mL; Activity (HepG2 [30]): 7.11%
